Drawing on ChEMBL document CHEMBL1123938, “Synthesis and biological studies of iodinated (127/125I) derivatives of rhodamine 123” (1987), this text covers Concentration and Ratio for five molecules.

The test system of assay [1] is PC-3. Put plainly: Extra cellular concentration of radiolabeled compound was determined in human prostate PC3 adenocarcinoma cells. In kind it is functional, cell-based. In short, it runs like this: (§1)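 V79 Chinese hamster lung fibroblasts or human PC3 prostate adenocarcinoma cells, grown at 37 °C in MEM with 15% fetal calf serum. Log-phase cells were trypsinized and suspended at 2 × 10⁵/mL in calcium-free MEM, then preincubated 4 h at 37 °C on a roller. Carrier-free ¹²⁵I-labelled dihydrorhodamine derivative was added and incubated 2 h at 37 °C. Cell radioactivity was measured by microfuge; intracellular concentration was derived from Coulter-measured cell volumes.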

Assay [2] is filed under the species Cricetulus griseus. Put plainly: Extra cellular concentration of radiolabeled compound was determined in chinese hamster V79 lung fibroblasts. In kind it is functional. The method in brief: as §1
Assay [3] can be described thus: Ratio of pCi/cell cellular uptake to uCi/mL cellular uptake. In kind it is functional.

“And” between values parts separate entries of the source, which are not always exact repeats. Identical values can stand only once.

For `COC(=O)c1ccccc1C1c2cc(I)c(N)cc2Oc2cc(N)c(I)cc21`, the Concentration in assay [1] was 0.883 uCi ml-1; in assay [2] it was 0.97 uCi ml-1.

Consider `COC(=O)c1ccccc1C1c2cc(I)c(N)cc2Oc2c1cc(I)c(N)c2I` (stereo unspecified), for which the Concentration in assay [1] stood at 1.15 uCi ml-1; in assay [2] it was 1.3 uCi ml-1. In addition, the Ratio in assay [3] was 0.152 and 0.348.

For the molecule `COC(=O)c1ccccc1C1c2ccc(N)cc2Oc2cc(N)c(I)cc21` (stereo unspecified), the Concentration stood at 0.937 uCi ml-1 in assay [1] and 0.956 uCi ml-1 in assay [2].

For `COC(=O)c1ccccc1C1c2cc(I)c(N)cc2Oc2c1ccc(N)c2I` (stereo unspecified), the Concentration came out at 1.35 uCi ml-1 in assay [1] and 1.64 uCi ml-1 in assay [2].

Turning to `COC(=O)c1ccccc1C1c2ccc(N)cc2Oc2c1ccc(N)c2I` (stereo unspecified), the Concentration in assay [1] was 1.2 uCi ml-1; in assay [2], 1.27 uCi ml-1.
